These compounds were tested on Plasmodium falciparum (assay: In vitro antimalarial activity against ring stage of chloroquine-resistant Plasmodium falciparum W2 cultured in medium containing 10% human serum assessed as inhibition of parasite growth after 48 hrs by YOYO-1 dye based flow cytometry). Conditions: W2, 48 h.
Type: functional, organism-based
Procedure, shortened: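 Ring-stage microwell cultures were exposed to a range of compound concentrations for 48 h, with 0.1% DMSO maximum and in the no-inhibitor controls. Cells were fixed in 1% formaldehyde/PBS pH 7.4 for 48 h at room temperature, then stained with 1 nM YOYO-1 in 0.1% Triton X-100/PBS. Parasitemia was counted by flow cytometry, and IC50 obtained by nonlinear regression of % control parasitemia from duplicate experiments.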
`O=C1C(=O)N(Cc2cnnn2CCNc2ccnc3cc(Cl)ccc23)c2ccc(Cl)cc21` showed an IC50 of 1.37 µM.
`O=C1C(=O)N(Cc2cnnn2CCCNc2ccnc3cc(Cl)ccc23)c2ccc(F)cc21` showed an IC50 of 1.35 µM.
`O=C1C(=O)N(Cc2cnnn2CCCNc2ccnc3cc(Cl)ccc23)c2ccc(Br)cc21` gave an IC50 of 1.66 µM.
`O=C1C(=O)N(Cc2cnnn2-c2ccnc3cc(Cl)ccc23)c2ccc(Cl)cc21` gave an IC50 greater than 5 µM.
In the case of `O=C1C(=O)N(Cc2cnnn2CCCNc2ccnc3cc(Cl)ccc23)c2ccc(Cl)cc21`, the IC50 is reported as 1.21 µM.
`Cc1ccc2c(c1)C(=O)C(=O)N2Cc1cnnn1-c1ccnc2cc(Cl)ccc12` was tested, and the IC50 was greater than 5 µM.
`O=C1C(=O)N(Cc2cnnn2CCNc2ccnc3cc(Cl)ccc23)c2ccc(F)cc21` was tested, and the IC50 was 2.3 µM.
In the case of `O=C1C(=O)N(Cc2cnnn2CCNc2ccnc3cc(Cl)ccc23)c2ccc(Br)cc21`, the IC50 is reported as 1.73 µM.
For `O=C1C(=O)N(Cc2cnnn2CCCNc2ccnc3cc(Cl)ccc23)c2ccccc21`, the IC50 was 3.85 µM.
With `O=C1C(=O)N(Cc2cnnn2-c2ccnc3cc(Cl)ccc23)c2ccc(Br)cc21` the IC50 was greater than 5 µM.
For `O=C1C(=O)N(Cc2cnnn2CCNc2ccnc3cc(Cl)ccc23)c2ccccc21`, the IC50 was 3.07 µM.
`O=C1C(=O)N(Cc2cnnn2-c2ccnc3cc(Cl)ccc23)c2ccccc21` showed an IC50 greater than 5 µM.
`Cc1ccc2c(c1)C(=O)C(=O)N2Cc1cnnn1CCCNc1ccnc2cc(Cl)ccc12` gave an IC50 of 1.3 µM.
Compound `Cc1ccc2c(c1)C(=O)C(=O)N2Cc1cnnn1CCNc1ccnc2cc(Cl)ccc12` has an IC50 of 1.63 µM.
`O=C1C(=O)N(Cc2cnnn2-c2ccnc3cc(Cl)ccc23)c2ccc(F)cc21` was tested, and the IC50 was greater than 5 µM.

Reference: ChEMBL document CHEMBL2331318, “Azide-alkyne cycloaddition en route to 1H-1,2,3-triazole-tethered 7-chloroquinoline-isatin chimeras: synthesis and antimalarial evaluation” (Eur J Med Chem, 2013)
